Data taken from ChEMBL document CHEMBL3872252, “New bithiazolyl hydrazones: Novel synthesis, characterization and antitubercular evaluation” (Bioorg Med Chem Lett, 2017).
Converted amounts (≈) assume the structure as drawn.

Assays:
[1] = Antitubercular activity against Mycobacterium tuberculosis H37Ra ATCC 25177 dormant stage infected in human THP1 cells measured on day 12 by nitrate reductase assay; format: functional, THP-1; settings: ATCC 25177, 288 h
[2] = Antitubercular activity against Mycobacterium tuberculosis H37Ra ATCC 25177 active stage infected in human THP1 cells measured on day 8 by nitrate reductase assay; format: functional, THP-1; settings: ATCC 25177, 192 h
[3] = Antitubercular activity against Mycobacterium tuberculosis H37Ra ATCC 25177 active stage measured on day 8 by XTT reduction menadione based two-fold dilution assay; format: functional; settings: ATCC 25177, 192 h
Outline: (§1)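 M. tuberculosis H37Ra ATCC 25177 was exposed to 0.7–100 μg/mL in two-fold steps (0.7, 1.5, 3.1 … 100). Active stage was read after 8 days and dormant stage after 12 days of incubation. Inhibition was read by XTT reduction menadione assay (XRMA), absorbance 470 nm. MIC90 is the concentration giving ≥90% inhibition (µg/mL).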

[4] = Antitubercular activity against Mycobacterium tuberculosis H37Ra ATCC 25177 dormant stage measured on day 12 by XTT reduction menadione based two-fold dilution assay; format: functional; settings: ATCC 25177, 288 h; outline: as §1
[5] = Antitubercular activity against Mycobacterium bovis BCG ATCC 35743 active stage measured on day 8 by nitrate reductase based two-fold dilution assay; format: functional, Mycobacterium bovis BCG str. ATCC 35743; settings: Mycobacterium tuberculosis variant bovis BCG, ATCC 35743, 192 h
[6] = Antitubercular activity against Mycobacterium bovis BCG ATCC 35743 dormant stage measured on day 12 by nitrate reductase based two-fold dilution assay; format: functional, Mycobacterium bovis BCG str. ATCC 35743; settings: Mycobacterium tuberculosis variant bovis BCG, ATCC 35743, 288 h
[7] = Cytotoxicity against human THP1 cells by MTT assay; format: toxicity, cell-based, THP-1; settings: for GI50: THP1 cells; for GI90: thp-1
[8] = Cytotoxicity against human MCF7 cells by MTT assay; format: toxicity, cell-based; settings: for GI50: MCF7 cells; for GI90: mcf7
[9] = Cytotoxicity against human HCT116 cells by MTT assay; format: toxicity, cell-based, HCT-116; settings: for GI50: HCT116 cells; for GI90: hct-116
[10] = Selectivity index, ratio of GI50 for human MCF7 cells to MIC90 for Mycobacterium tuberculosis H37Ra ATCC 25177 active stage; format: toxicity, cell-based; settings: read-out: Selectivity Index
Outline: (§2)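 Cytotoxicity was measured on human MCF-7, HCT116 and THP-1 cells by MTT assay, with paclitaxel as reference. GI50 is the concentration inhibiting 50% of cell growth. The selectivity index is GI50 for the given cell line divided by MIC90 for the given mycobacterial strain and stage.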

[11] = Selectivity index, ratio of GI50 for human MCF7 cells to MIC90 for Mycobacterium tuberculosis H37Ra ATCC 25177 dormant stage; format: toxicity, cell-based; settings: read-out: Selectivity Index
Outline: (§3)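 Cytotoxicity was measured on human MCF-7, HCT116 and THP-1 cells by MTT assay, with paclitaxel as reference. The selectivity index is GI50 for the given cell line divided by MIC90 for the given mycobacterial strain and stage.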

[12] = Selectivity index, ratio of GI50 for human MCF7 cells to MIC90 for Mycobacterium bovis BCG ATCC 35743 active stage; format: toxicity, cell-based; settings: read-out: Selectivity Index; outline: as §2
[13] = Selectivity index, ratio of GI50 for human MCF7 cells to MIC90 for Mycobacterium bovis BCG ATCC 35743 dormant stage; format: toxicity, cell-based; settings: read-out: Selectivity Index; outline: as §3
[14] = Selectivity index, ratio of GI50 for human HCT116 cells to MIC90 for Mycobacterium tuberculosis H37Ra ATCC 25177 active stage; format: toxicity, cell-based, HCT-116; settings: read-out: Selectivity Index; outline: as §2
[15] = Selectivity index, ratio of GI50 for human HCT116 cells to MIC90 for Mycobacterium tuberculosis H37Ra ATCC 25177 dormant stage; format: toxicity, cell-based, HCT-116; settings: read-out: Selectivity Index; outline: as §3
[16] = Selectivity index, ratio of GI50 for human HCT116 cells to MIC90 for Mycobacterium bovis BCG ATCC 35743 active stage; format: toxicity, cell-based, HCT-116; settings: read-out: Selectivity Index; outline: as §2
[17] = Selectivity index, ratio of GI50 for human HCT116 cells to MIC90 for Mycobacterium bovis BCG ATCC 35743 dormant stage; format: toxicity, cell-based, HCT-116; settings: read-out: Selectivity Index; outline: as §3
[18] = Selectivity index, ratio of GI50 for human THP1 cells to MIC90 for Mycobacterium tuberculosis H37Ra ATCC 25177 active stage; format: toxicity, cell-based, THP-1; settings: read-out: Selectivity Index; outline: as §2
[19] = Selectivity index, ratio of GI50 for human THP1 cells to MIC90 for Mycobacterium tuberculosis H37Ra ATCC 25177 dormant stage; format: toxicity, cell-based, THP-1; settings: read-out: Selectivity Index; outline: as §3
[20] = Selectivity index, ratio of GI50 for human THP1 cells to MIC90 for Mycobacterium bovis BCG ATCC 35743 active stage; format: toxicity, cell-based, THP-1; settings: read-out: Selectivity Index; outline: as §2
[21] = Selectivity index, ratio of GI50 for human THP1 cells to MIC90 for Mycobacterium bovis BCG ATCC 35743 dormant stage; format: toxicity, cell-based, THP-1; settings: read-out: Selectivity Index; outline: as §3
[22] = test system: Escherichia coli; experiment: Growth inhibition of Escherichia coli at 30 ug/ml; format: functional; settings: read-out: GI
[23] = test system: Escherichia coli; experiment: Growth inhibition of Escherichia coli at 10 ug/ml; format: functional; settings: read-out: GI
[24] = test system: Escherichia coli; experiment: Growth inhibition of Escherichia coli at 3 ug/ml; format: functional; settings: read-out: GI
Outline: (§4)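 Screened against Gram-negative E. coli and P. aeruginosa and Gram-positive S. aureus and B. subtilis. Compound was tested at 3 µg/ml, and the read-out is percent growth inhibition.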

[25] = test system: Pseudomonas aeruginosa; experiment: Growth inhibition of Pseudomonas aeruginosa at 30 ug/ml; format: functional; settings: read-out: GI
[26] = test system: Pseudomonas aeruginosa; experiment: Growth inhibition of Pseudomonas aeruginosa at 10 ug/ml; format: functional; settings: read-out: GI
[27] = test system: Pseudomonas aeruginosa; experiment: Growth inhibition of Pseudomonas aeruginosa at 3 ug/ml; format: functional; settings: read-out: GI; outline: as §4
[28] = test system: Staphylococcus aureus; experiment: Growth inhibition of Staphylococcus aureus at 30 ug/ml; format: functional; settings: read-out: GI
[29] = test system: Staphylococcus aureus; experiment: Growth inhibition of Staphylococcus aureus at 10 ug/ml; format: functional; settings: read-out: GI
[30] = test system: Staphylococcus aureus; experiment: Growth inhibition of Staphylococcus aureus at 3 ug/ml; format: functional; settings: read-out: GI; outline: as §4
[31] = test system: Bacillus subtilis; experiment: Growth inhibition of Bacillus subtilis at 30 ug/ml; format: functional; settings: read-out: GI
[32] = test system: Bacillus subtilis; experiment: Growth inhibition of Bacillus subtilis at 10 ug/ml; format: functional; settings: read-out: GI
[33] = test system: Bacillus subtilis; experiment: Growth inhibition of Bacillus subtilis at 3 ug/ml; format: functional; settings: read-out: GI; outline: as §4

Q: Which MIC90 [1] does the source give for `C/C(=N\Nc1nc(-c2ccc(F)cc2)cs1)c1sc(C)nc1C` here?
A: 44.3 µg/mL (≈ 128 µM)

Q: What about the MIC90 [2] of the same molecule?
A: 57 µg/mL (≈ 165 µM)

Q: And the IC50 [3]?
A: 2.67 µg/mL (≈ 7.71 µM)

Q: And the MIC90 [3]?
A: 25.3 µg/mL (≈ 72.9 µM)

Q: And the IC50 [4]?
A: 2.04 µg/mL (≈ 5.89 µM)

Q: And the MIC90 [4]?
A: 53.8 µg/mL (≈ 155 µM)

Q: What about the IC50 [5] of the same molecule?
A: 6 µg/mL (≈ 17.3 µM)

Q: And the MIC90 [5]?
A: 9.29 µg/mL (≈ 26.8 µM)

Q: What about the IC50 [6] of the same molecule?
A: 6.04 µg/mL (≈ 17.4 µM)

Q: And the MIC90 [6]?
A: 10.4 µg/mL (≈ 30.1 µM)

Q: And the GI50 [7]?
A: > 100 µg/mL

Q: And the GI90 [7]?
A: > 100 µg/mL

Q: What about the GI50 [8] of the same molecule?
A: > 100 µg/mL

Q: And the GI90 [8]?
A: > 100 µg/mL

Q: And the GI50 [9]?
A: > 100 µg/mL

Q: What about the GI90 [9] of the same molecule?
A: > 100 µg/mL

Q: What about the selectivity ratio [10] of the same molecule?
A: 4

Q: And the selectivity ratio [11]?
A: 2

Q: And the selectivity ratio [12]?
A: 11

Q: What about the selectivity ratio [13] of the same molecule?
A: 10

Q: What about the selectivity ratio [14] of the same molecule?
A: 4

Q: And the selectivity ratio [15]?
A: 2

Q: And the selectivity ratio [16]?
A: 11

Q: What about the selectivity ratio [17] of the same molecule?
A: 10

Q: What about the selectivity ratio [18] of the same molecule?
A: 4

Q: What about the selectivity ratio [19] of the same molecule?
A: 2

Q: What about the selectivity ratio [20] of the same molecule?
A: 11

Q: What about the selectivity ratio [21] of the same molecule?
A: 10

Q: What about the inhibition of growth at 30 µg/mL [22] of the same molecule?
A: 84.3%

Q: And the inhibition of growth at 10 µg/mL [23]?
A: 77.3%

Q: What about the inhibition of growth at 3 µg/mL [24] of the same molecule?
A: 64%

Q: And the inhibition of growth at 30 µg/mL [25]?
A: 81.7%

Q: And the inhibition of growth at 10 µg/mL [26]?
A: 76.8%

Q: And the inhibition of growth at 3 µg/mL [27]?
A: 62%

Q: And the inhibition of growth at 30 µg/mL [28]?
A: 83.5%

Q: And the inhibition of growth at 10 µg/mL [29]?
A: 75.9%

Q: What about the inhibition of growth at 3 µg/mL [30] of the same molecule?
A: 61.6%

Q: And the inhibition of growth at 30 µg/mL [31]?
A: 82.2%

Q: And the inhibition of growth at 10 µg/mL [32]?
A: 74.1%

Q: And the inhibition of growth at 3 µg/mL [33]?
A: 58.6%

Q: For `C/C(=N\Nc1nc(-c2ccc(C)cc2)cs1)c1sc(C)nc1C`, which MIC90 [1] is on record?
A: 82.8 µg/mL (≈ 242 µM)

Q: And the MIC90 [2]?
A: 74.3 µg/mL (≈ 217 µM)

Q: And the IC50 [3]?
A: 11.1 µg/mL (≈ 32.3 µM)

Q: What about the MIC90 [3] of the same molecule?
A: > 100 µg/mL

Q: What about the IC50 [4] of the same molecule?
A: 8.35 µg/mL (≈ 24.4 µM)

Q: And the MIC90 [4]?
A: 65.8 µg/mL (≈ 192 µM)

Q: And the IC50 [5]?
A: 17.9 µg/mL (≈ 52.4 µM)

Q: And the MIC90 [5]?
A: 54.8 µg/mL (≈ 160 µM)

Q: And the IC50 [6]?
A: 9.67 µg/mL (≈ 28.2 µM)

Q: What about the MIC90 [6] of the same molecule?
A: 83.2 µg/mL (≈ 243 µM)

Q: And the GI50 [7]?
A: > 100 µg/mL

Q: And the GI90 [7]?
A: > 100 µg/mL

Q: What about the GI50 [8] of the same molecule?
A: > 100 µg/mL

Q: And the GI90 [8]?
A: > 100 µg/mL

Q: What about the GI50 [9] of the same molecule?
A: > 100 µg/mL

Q: And the GI90 [9]?
A: > 100 µg/mL

Q: What about the selectivity ratio [10] of the same molecule?
A: 1

Q: What about the selectivity ratio [11] of the same molecule?
A: 2

Q: What about the selectivity ratio [12] of the same molecule?
A: 1

Q: What about the selectivity ratio [13] of the same molecule?
A: 10

Q: And the selectivity ratio [14]?
A: 1

Q: What about the selectivity ratio [15] of the same molecule?
A: 2

Q: What about the selectivity ratio [16] of the same molecule?
A: 1

Q: What about the selectivity ratio [17] of the same molecule?
A: 10

Q: And the selectivity ratio [18]?
A: 1

Q: And the selectivity ratio [19]?
A: 2

Q: What about the selectivity ratio [20] of the same molecule?
A: 1

Q: What about the selectivity ratio [21] of the same molecule?
A: 10

Q: What about the inhibition of growth at 30 µg/mL [22] of the same molecule?
A: 73.7%

Q: And the inhibition of growth at 10 µg/mL [23]?
A: 83.3%

Q: What about the inhibition of growth at 3 µg/mL [24] of the same molecule?
A: 79.8%

Q: What about the inhibition of growth at 30 µg/mL [25] of the same molecule?
A: 72.8%

Q: What about the inhibition of growth at 10 µg/mL [26] of the same molecule?
A: 83.5%

Q: What about the inhibition of growth at 3 µg/mL [27] of the same molecule?
A: 79.6%

Q: And the inhibition of growth at 30 µg/mL [28]?
A: 72%

Q: And the inhibition of growth at 10 µg/mL [29]?
A: 82.4%

Q: What about the inhibition of growth at 3 µg/mL [30] of the same molecule?
A: 78.6%

Q: And the inhibition of growth at 30 µg/mL [31]?
A: 69.9%

Q: What about the inhibition of growth at 10 µg/mL [32] of the same molecule?
A: 81%

Q: What about the inhibition of growth at 3 µg/mL [33] of the same molecule?
A: 76.9%
